From PubChem
APJ agonist: APJ receptor agonism; activation, % at 20 µM; P35414; CHO-K1 APJ PathHunter beta-arrestin, luminescence; 0% DMSO wells, 100% apelin; actives 0.11% (n = 330,000); AID 2520;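 active means activation more than six SD over the plate average, tested at 20 µM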;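 further: 0% = DMSO alone and 100% = apelin-13 at 10 nM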
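assay system = CHO-K1 APJ beta-arrestin complementation cell line | input = cell density 1000 per well | dosing = compound 20 µM once, DMSO 1% | timing = compound 90 min 25 °C, reagent 1 h | measured by = luminescence from split beta-galactosidase complementation, Galacton Star/Emerald II substrate | read-out basis = APJ agonist activity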
CXCR6 inh: inhibitors of human CXCR6 receptor. CHO-K1 PathHunter CXCR6 beta-arrestin, luminescence. inhibition, % at 20 µM. actives 0.36% (n = 360,000); in the data active means inhibition above about 34%, passing the limit was not always enough;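 further: antagonist mode with CXCL16 agonist at 10 nM final; 0% = 10 nM CXCL16 with DMSO and 100% = unstimulated wells without agonist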
HTR2A ag: mouse HTR2A agonism via beta-arrestin recruitment. P35363. CHO-K1 mHTR2A beta-arrestin complementation, luminescence; percent of 30 µM serotonin response. activation, % at 7.6 µM. actives 0.66% (n = 360,000). AID 624169;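 active means activation above a run cutoff, the mean activation of all tested compounds plus 3 SD, cut at about 14% in these data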;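 further: 0% = plate median of compound wells and 100% = 30 µM serotonin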
APJ antagonist: blocks the human apelin receptor APJ; P35414; CHO-K1 APJ beta-arrestin complementation, luminescence; inhibition, % at 20 µM; actives 0.32% (n = 330,000); AID 2521;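 active means inhibition above about 40% at 20 µM, limit read from the data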;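 further: cells challenged with 10 nM apelin-13 agonist together with compound; plate controls were apelin-13 plus DMSO wells for no effect and DMSO wells lacking apelin-13 for full effect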
EBI2 block: antagonists of human EBI2 receptor; P32249; EBI2 beta-arrestin recruitment, luminescence, 7a,25-OHC stimulated; inhibition, % at 5 µM; actives 0.81% (n = 360,000); AID 651636; in the data active means inhibition above about 38%;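 further: enzyme fragment complementation signal reports receptor beta-arrestin coupling in cells; 0% = agonist plus DMSO wells and 100% = wells without agonist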
CCR6 antagonist: antagonists of human CCR6 receptor | P51684 | CHO-K1 CCR6 PathHunter beta-arrestin, luminescence, CCL20-stimulated | inhibition, % at 20 µM | actives 0.49% (n = 340,000) | AID 493098;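 active means compounds whose inhibition of the agonist-driven luminescence signal at 20 µM reaches about 50%, limit read from the data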;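 further: cells stimulated with CCL20 at 14 nM final; plate controls were DMSO with CCL20 for no effect and DMSO without agonist for full effect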
Target sequence (P51684 whole entry, looked up): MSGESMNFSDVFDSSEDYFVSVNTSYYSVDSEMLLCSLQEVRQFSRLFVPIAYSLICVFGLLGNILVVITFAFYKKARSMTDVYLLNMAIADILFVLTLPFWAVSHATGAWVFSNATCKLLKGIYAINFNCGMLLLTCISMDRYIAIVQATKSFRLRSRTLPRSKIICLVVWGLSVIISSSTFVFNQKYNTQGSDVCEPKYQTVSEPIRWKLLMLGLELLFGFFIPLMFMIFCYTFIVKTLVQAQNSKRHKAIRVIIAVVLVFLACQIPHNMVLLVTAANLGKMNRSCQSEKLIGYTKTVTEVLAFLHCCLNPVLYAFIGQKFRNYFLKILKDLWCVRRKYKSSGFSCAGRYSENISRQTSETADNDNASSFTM
Active calls of the source: *. Shown are actives, neighbours in structure and some others; about 2.1% of the full set was active somewhere.

`O=C1c2cccc(O)c2C(=O)c2c(O)cccc21` gave APJ agonist 19 and APJ antagonist -24.
For C=CCOc1ccc(/C=C/C(=O)OCC(=O)NCc2cccs2)cc1 the results were APJ agonist -2, CXCR6 inh 4, HTR2A ag -8, APJ antagonist 11, EBI2 block -13 and CCR6 antagonist 21.
`CC(=O)Nc1ccc(Nc2ccc3nonc3c2[N+](=O)[O-])cc1` gave APJ agonist 1, CXCR6 inh -6, HTR2A ag -5, APJ antagonist -13, EBI2 block -10 and CCR6 antagonist -6.
`O=C(Nc1ccccc1C(F)(F)F)c1ccc(CN2CCC(Cc3ccccc3)CC2)cc1` gave APJ agonist -4, CXCR6 inh 16, HTR2A ag -4, APJ antagonist 3, EBI2 block 0 and CCR6 antagonist 4.
C#CCOCCOCCOCCNc1nc(N2CCN(C(=O)CCCCCCCCCCNC(=O)[C@H]([C@@H](C)CC)n3cc(CCCCN=C(N)N)nn3)CC2)nc(N2CCN(C(=O)CCCCCCCCCCNC(=O)[C@H](CCCN=C(N)N)n3cc(C[C@@H](C)CC)nn3)CC2)n1 was read as APJ agonist 73* and APJ antagonist 35.
For CCOC(=O)N1CCN(c2ncnc3c2[nH]c2ccc(F)cc23)CC1 the results were APJ agonist 8, CXCR6 inh -13, HTR2A ag 7, APJ antagonist -7, EBI2 block 4 and CCR6 antagonist 11.
C=CCn1nc([N+](=O)[O-])nc1Sc1cccc2cccnc12 was read as APJ agonist -3, CXCR6 inh 47*, HTR2A ag -5, APJ antagonist 27, EBI2 block 36 and CCR6 antagonist 64*.
S=c1[nH]cnc2sc(-c3ccccc3)cc12 was read as APJ agonist 5, CXCR6 inh -12, HTR2A ag 1, APJ antagonist -22, EBI2 block 0 and CCR6 antagonist -23.
For S=C(NNc1ccc2ccccc2c1)NC1CCCCC1 the results were APJ agonist -8, CXCR6 inh 21, HTR2A ag -5, APJ antagonist 40, EBI2 block 45* and CCR6 antagonist 54*.
COc1ccc(NC(=S)NC(NC(=O)c2cccc(Cl)c2)C(Cl)(Cl)Cl)c([N+](=O)[O-])c1 (centres undefined) was read as APJ agonist -4, CXCR6 inh 20, HTR2A ag -8, APJ antagonist 39, EBI2 block 9 and CCR6 antagonist 58*.
`COc1cc(/C=N/Nc2nc(C)nc3c2cnn3-c2ccccc2)ccc1O` gave CXCR6 inh 3, HTR2A ag 7, EBI2 block 56* and CCR6 antagonist -2.
`Cc1cccc(/C(N)=N/OC(=O)Cc2cccc3ccccc23)c1` gave APJ agonist 0, CXCR6 inh -14, HTR2A ag 0, APJ antagonist -14, EBI2 block 3 and CCR6 antagonist -10.
C[C@H]1COC(=O)[C@H](CC(=O)OC(C)(C)C)C/C=C\C[C@@H](CC(=O)NCCO)C(=O)N1 was read as APJ agonist -2, CXCR6 inh -1, HTR2A ag -11, APJ antagonist 12, EBI2 block -16 and CCR6 antagonist 2.
Screening O=C(N/N=C\c1cc(Br)ccc1O)c1ccc(S(=O)(=O)N2CCCCC2)cc1 returned APJ agonist 0, CXCR6 inh -3, HTR2A ag -2, APJ antagonist -12, EBI2 block 58* and CCR6 antagonist 15.
`CCN(CC)c1ccc(/C=N/N=C(c2ccccc2)c2ccccc2)c(O)c1` gave APJ agonist -1, CXCR6 inh 2, HTR2A ag -2, APJ antagonist 5, EBI2 block 66* and CCR6 antagonist 21.
O=C(c1ccncc1)N(c1ccc(N2CCOCC2)cc1)C(c1ccccc1)c1nc2ccccc2[nH]1 (centres undefined) was read as CXCR6 inh -4, HTR2A ag 1 and EBI2 block -16.
For Cc1ccccc1Oc1cc(-n2ncc(Cl)c(Cl)c2=O)ncn1 the results were CXCR6 inh 46*, HTR2A ag 0, EBI2 block 68* and CCR6 antagonist 65*.
